Measured values as given in PMC4539048 (Science translational medicine, 2015).

How the values were obtained:
rat DHODH = rat DHODH (Rattus norvegicus, UniProt Q63707); assay: DHODH inhibition, DCIP spectrophotometric assay; type: biochemical; conditions: mean of 3 technical replicates, 95% confidence interval in parentheses
dog DHODH = dog DHODH (Canis lupus familiaris, UniProt A0A8I3MWX2); assay: DHODH inhibition, DCIP spectrophotometric assay; type: biochemical; conditions: mean of 3 technical replicates, 95% confidence interval in parentheses
Chain of dog DHODH (A0A8I3MWX2 1-406): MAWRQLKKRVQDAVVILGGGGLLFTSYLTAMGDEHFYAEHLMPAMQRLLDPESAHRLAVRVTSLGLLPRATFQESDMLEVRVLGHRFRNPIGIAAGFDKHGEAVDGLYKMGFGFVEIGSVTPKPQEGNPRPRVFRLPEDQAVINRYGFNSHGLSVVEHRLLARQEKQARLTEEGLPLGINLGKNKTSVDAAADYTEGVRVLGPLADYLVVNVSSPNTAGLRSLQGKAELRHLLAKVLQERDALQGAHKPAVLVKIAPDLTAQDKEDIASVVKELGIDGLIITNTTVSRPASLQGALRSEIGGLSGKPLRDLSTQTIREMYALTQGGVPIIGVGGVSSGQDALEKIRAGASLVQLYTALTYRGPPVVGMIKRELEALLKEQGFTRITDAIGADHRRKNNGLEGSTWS

mouse DHODH = mouse DHODH (Mus musculus, UniProt O35435); assay: DHODH inhibition, DCIP spectrophotometric assay; type: biochemical; conditions: mean of 3 technical replicates, 95% confidence interval in parentheses
Chain of mouse DHODH (O35435 whole entry): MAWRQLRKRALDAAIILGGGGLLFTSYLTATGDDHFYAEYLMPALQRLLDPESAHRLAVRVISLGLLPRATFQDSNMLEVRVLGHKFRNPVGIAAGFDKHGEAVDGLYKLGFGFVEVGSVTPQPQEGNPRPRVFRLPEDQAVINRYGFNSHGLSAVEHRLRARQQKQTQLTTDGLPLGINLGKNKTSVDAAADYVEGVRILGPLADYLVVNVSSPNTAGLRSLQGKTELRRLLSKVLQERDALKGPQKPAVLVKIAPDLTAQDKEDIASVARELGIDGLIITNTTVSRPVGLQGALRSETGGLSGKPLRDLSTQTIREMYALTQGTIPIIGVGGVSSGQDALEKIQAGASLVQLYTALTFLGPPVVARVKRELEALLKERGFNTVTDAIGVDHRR

[1] = biological target: P. falciparum DHODH (PfDHODH) (Plasmodium falciparum, UniProt Q08210); type: biochemical; conditions: for IC50, P. falciparum DHODH: mean of 3 technical replicates, 95% confidence interval in parentheses
Chain of P. falciparum DHODH (PfDHODH) (Q08210 24-569): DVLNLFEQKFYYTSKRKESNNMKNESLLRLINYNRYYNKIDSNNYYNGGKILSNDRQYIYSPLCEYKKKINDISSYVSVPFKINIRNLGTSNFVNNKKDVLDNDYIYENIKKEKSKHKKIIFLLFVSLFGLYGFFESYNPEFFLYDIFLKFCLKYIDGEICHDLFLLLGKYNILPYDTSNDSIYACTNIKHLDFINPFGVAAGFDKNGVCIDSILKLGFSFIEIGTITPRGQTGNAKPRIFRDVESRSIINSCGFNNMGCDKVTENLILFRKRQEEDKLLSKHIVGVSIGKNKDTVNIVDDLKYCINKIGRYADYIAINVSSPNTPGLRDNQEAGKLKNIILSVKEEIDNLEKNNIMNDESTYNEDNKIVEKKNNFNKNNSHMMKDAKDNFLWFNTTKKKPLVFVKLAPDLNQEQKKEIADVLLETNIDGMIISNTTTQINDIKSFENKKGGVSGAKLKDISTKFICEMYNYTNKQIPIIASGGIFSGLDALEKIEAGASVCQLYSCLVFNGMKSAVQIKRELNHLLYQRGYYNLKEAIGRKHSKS

P. falciparum 3D7 [2] = assay: In vitro P. falciparum 3D7 growth inhibition; type: cell-based; conditions: for P. falciparum 3D7 growth inhibition EC50: 0.5% Albumax-II medium, 95% confidence intervals in parenthesis
How it was run: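 SYBR-green growth assay on P. falciparum 3D7 and drug-resistant lines, including chloroquine- and pyrimethamine-resistant parasites, cultured in RPMI-1640 with 0.5% Albumax-II. At least triplicate data per concentration. EC50 from the log(inhibitor) vs response variable-slope (four-parameter) fit by nonlinear least squares, reported with 95% confidence intervals of the fit.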

human DHODH = human DHODH (Homo sapiens, UniProt Q02127); assay: DHODH inhibition, DCIP spectrophotometric assay; type: biochemical; conditions: mean of 3 technical replicates, 95% confidence interval in parentheses
Chain of human DHODH (Q02127 whole entry): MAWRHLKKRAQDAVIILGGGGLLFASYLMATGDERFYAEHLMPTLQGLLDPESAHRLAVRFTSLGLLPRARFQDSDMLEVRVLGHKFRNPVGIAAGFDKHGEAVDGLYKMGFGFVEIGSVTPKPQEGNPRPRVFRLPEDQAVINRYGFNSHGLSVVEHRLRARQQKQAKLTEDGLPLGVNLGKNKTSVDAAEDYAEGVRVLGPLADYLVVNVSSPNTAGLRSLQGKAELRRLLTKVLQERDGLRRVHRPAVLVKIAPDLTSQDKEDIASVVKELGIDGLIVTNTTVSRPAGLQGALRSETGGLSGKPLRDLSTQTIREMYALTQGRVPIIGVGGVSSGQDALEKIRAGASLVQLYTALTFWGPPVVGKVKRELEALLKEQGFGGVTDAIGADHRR

rabbit DHODH = rabbit DHODH (Oryctolagus cuniculus, UniProt G1SWF3); assay: DHODH inhibition, DCIP spectrophotometric assay; type: biochemical; conditions: mean of 3 technical replicates
Chain of rabbit DHODH (G1SWF3 1-395): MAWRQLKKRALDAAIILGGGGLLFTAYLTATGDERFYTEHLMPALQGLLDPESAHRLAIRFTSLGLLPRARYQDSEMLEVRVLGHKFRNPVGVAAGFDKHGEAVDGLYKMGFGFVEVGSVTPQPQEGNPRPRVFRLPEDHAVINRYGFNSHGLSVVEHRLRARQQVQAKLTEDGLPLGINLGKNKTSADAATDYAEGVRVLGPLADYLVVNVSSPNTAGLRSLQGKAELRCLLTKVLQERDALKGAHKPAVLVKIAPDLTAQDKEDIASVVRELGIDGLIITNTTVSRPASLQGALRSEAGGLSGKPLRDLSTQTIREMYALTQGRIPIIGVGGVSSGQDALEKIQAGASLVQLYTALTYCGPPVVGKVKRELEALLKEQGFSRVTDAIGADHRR

[3] = Metabolite identification and profiling in pooled plasma; type: in vivo; conditions: all species, mass spectrometry peak area ratios, single dose of DSM265
How it was run: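 Pooled plasma from single-dose PK studies in mice, rabbits, monkeys and dogs was profiled by mass spectrometry. Metabolites were identified, and the main oxidative metabolite's structure was confirmed by synthesis. Each metabolite's exposure was estimated as a share of parent AUC from peak area ratios.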

P. vivax DHODH (PvDHODH) = P. vivax DHODH (PvDHODH) (Plasmodium vivax, UniProt A5K1N1); assay: DHODH inhibition, DCIP spectrophotometric assay; type: biochemical; conditions: mean of 3 technical replicates, 95% confidence interval in parentheses
[4] = test system: Salmonella typhimurium-E. coli; assay: 5-strain bacterial reverse mutation assay
P. falciparum 3D7 [5] = assay: Blood-stage phenotype and development by microscopy; type: cell-based; conditions: 10xEC50, 48 h
How it was run: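 Giemsa-stained smears were scored by microscopy, at least 200 cells per condition, for stage arrest and morphology. Standard antimalarials served as controls.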

[6] = test system: P. falciparum Dd2 and resistant clones; assay: microbe, parasite or virus in culture; type: cell-based; conditions: isolates derived from Dd2 and K1
P. falciparum HB3 = assay: In vitro selection of resistant parasites, HB3; type: cell-based; conditions: HB3 strain
P. falciparum Dd2 [7] = type: cell-based
P. falciparum Dd2 [8] = conditions: Dd2, same 3xEC50 protocol; cited from earlier work
[9] = test system: P. falciparum NF54 liver-stage parasites; conditions: historical data using the same donor; cited from earlier work
[10] = test system: G6PD-deficient human red blood cells; type: in vivo, NOD-SCID mice; conditions: blood type A- G6PD-deficient human red blood cells

Chain of rat DHODH (Q63707 whole entry): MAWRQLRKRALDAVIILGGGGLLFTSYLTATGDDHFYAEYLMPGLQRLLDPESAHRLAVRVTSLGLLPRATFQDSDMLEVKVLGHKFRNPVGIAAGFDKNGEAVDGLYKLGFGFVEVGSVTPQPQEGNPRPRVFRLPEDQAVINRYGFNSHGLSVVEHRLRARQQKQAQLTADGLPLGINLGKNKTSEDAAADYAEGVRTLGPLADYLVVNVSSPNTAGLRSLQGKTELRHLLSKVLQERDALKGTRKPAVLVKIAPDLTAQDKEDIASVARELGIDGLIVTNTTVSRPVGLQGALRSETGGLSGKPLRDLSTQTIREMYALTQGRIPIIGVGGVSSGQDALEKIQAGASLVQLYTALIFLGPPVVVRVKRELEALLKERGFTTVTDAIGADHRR

## Cc1cc(Nc2ccc(S(F)(F)(F)(F)F)c(F)c2)n2nc(C(C)(F)F)nc2n1 [DSM430, 2-(1,1-difluoroethyl)-N-(3-fluoro-4-(pentafluoro-l^6-sulfanyl)phenyl)-5-methyl-[1,2,4]triazolo[1,5-a]pyrimidin-7-amine]
Rat DHODH
  IC50, Rat DHODH: 0.082 (0.069 – 0.099) μg/mL
Dog DHODH
  IC50, Dog DHODH: 0.56 (0.48 – 0.65) μg/mL
Mouse DHODH
  IC50, Mouse DHODH: 0.10 (0.082 – 0.12) μg/mL
[1]
  IC50, P. falciparum DHODH: 0.010 (0.0079 – 0.014) μg/mL
P. falciparum 3D7 [2]
  P. falciparum 3D7 growth inhibition EC50: 0.0002 (0.00011 – 0.00056) μg/mL
Human DHODH
  IC50, Human DHODH: 3.7 (2.6 – 4.8) μg/mL

## CC(F)(F)c1nc2nc(CO)cc(Nc3ccc(S(F)(F)(F)(F)F)cc3)n2n1 [DSM450, (2-(1,1-difluoroethyl)-7-((4-(pentafluoro-l^6-sulfanyl)phenyl)amino)-[1,2,4]triazolo[1,5-a]pyrimidin-5-yl)methanol]
Rat DHODH
  IC50, Rat DHODH: 1.6 (1.2 – 2.0) μg/mL
Dog DHODH
  IC50, Dog DHODH: 25 (21 – 29) μg/mL
Rabbit DHODH
  IC50, Rabbit DHODH: >43 µg/mL
Mouse DHODH
  IC50, Mouse DHODH: 4.5 (3.1 – 6.9) μg/mL
[1]
  fold less potent than DSM265 as a PfDHODH inhibitor: 3 fold
  IC50, P. falciparum DHODH: 0.032 (0.026 – 0.040) μg/mL
[3]
  plasma metabolite exposure as share of the parent AUC: 4–27%
P. vivax DHODH (PvDHODH)
  IC50, P. vivax DHODH: 0.11 (0.081 – 0.15) μg/mL
P. falciparum 3D7 [2]
  fold less active than DSM265 against P. falciparum 3D7 parasites: 43 fold
  P. falciparum 3D7 growth inhibition EC50: 0.079 (0.042 – 0.15) μg/mL
Human DHODH
  IC50, Human DHODH: >43 µg/mL

## Nc1ccc(S(F)(F)(F)(F)F)cc1 [SF5-aniline]
[4]
  mutagenic activity (Ames test): non-mutagenic

## C[C@@H]1CC[C@H]2[C@@H](C)C(=O)O[C@@H]3O[C@@]4(C)CC[C@@H]1[C@]32OO4 [artemisinin]
P. falciparum 3D7 [5]
  blood-stage phenotype after treatment: pyknotic
[6]
  sensitivity of DSM265-resistant isolates to the drug: fully sensitive

## O=C1C(O)=C([C@H]2CC[C@H](c3ccc(Cl)cc3)CC2)C(=O)c2ccccc21 [atovaquone]
P. falciparum HB3
  outcome of resistance selection: resistant HB3 parasites could be obtained
[6]
  sensitivity of DSM265-resistant isolates to the drug: fully sensitive
P. falciparum Dd2 [7]; Dd2, inoculum 2×10^7 parasites
  drug concentration required to suppress emergence of resistant parasites: 33 xEC50
P. falciparum Dd2 [7]; parasites selected with the same drug
  EC50 increase of resistant Dd2 parasites over wild-type: 10 fold

## CCN(CC)CCCC(C)Nc1ccnc2cc(Cl)ccc12 (centres unmarked) [chloroquine]
P. falciparum Dd2 [8]
  minimum inoculum for resistance (MIR): 10^8

## COc1cc(NC(C)CCCN)c2ncccc2c1 (centres unmarked) [primaquine]
[9]
  EC50 on hepatocyte infection rate (EEF count): 0.20 (0.059 – 0.71) μg/mL
  Liver-stage schizont EC50 (EEF diameter/size): 0.15 µg/mL
[10]
  hemolytic toxicity: substantial loss in human RBCs

## CCc1nc(N)nc(N)c1-c1ccc(Cl)cc1 [pyrimethamine]
P. falciparum 3D7 [5]
  blood-stage phenotype after treatment: arrested as mature trophozoites
